Experimental findings from ChEMBL document CHEMBL2202955, “Identification of Potent, Selective, Cell-Active Inhibitors of the Histone Lysine Methyltransferase EZH2” (ACS Med Chem Lett, 2012) are described below.

A value given as a limit tells only on which side of the number the result lay.

In assay [1] the target is Protein arginine N-methyltransferase 5 (Homo sapiens, UniProt O14744). As to the kind of experiment: Inhibition of PRMT5 using histone H3 as substrate preincubated for 10 mins followed by addition of [3H]SAM and incubated for 60 mins. The essentials: (§1)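 Panel of methyltransferases tested for selectivity. […] Values are the mean of at least two independent replicates.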
Protein arginine N-methyltransferase 5, sequence (O14744 whole entry): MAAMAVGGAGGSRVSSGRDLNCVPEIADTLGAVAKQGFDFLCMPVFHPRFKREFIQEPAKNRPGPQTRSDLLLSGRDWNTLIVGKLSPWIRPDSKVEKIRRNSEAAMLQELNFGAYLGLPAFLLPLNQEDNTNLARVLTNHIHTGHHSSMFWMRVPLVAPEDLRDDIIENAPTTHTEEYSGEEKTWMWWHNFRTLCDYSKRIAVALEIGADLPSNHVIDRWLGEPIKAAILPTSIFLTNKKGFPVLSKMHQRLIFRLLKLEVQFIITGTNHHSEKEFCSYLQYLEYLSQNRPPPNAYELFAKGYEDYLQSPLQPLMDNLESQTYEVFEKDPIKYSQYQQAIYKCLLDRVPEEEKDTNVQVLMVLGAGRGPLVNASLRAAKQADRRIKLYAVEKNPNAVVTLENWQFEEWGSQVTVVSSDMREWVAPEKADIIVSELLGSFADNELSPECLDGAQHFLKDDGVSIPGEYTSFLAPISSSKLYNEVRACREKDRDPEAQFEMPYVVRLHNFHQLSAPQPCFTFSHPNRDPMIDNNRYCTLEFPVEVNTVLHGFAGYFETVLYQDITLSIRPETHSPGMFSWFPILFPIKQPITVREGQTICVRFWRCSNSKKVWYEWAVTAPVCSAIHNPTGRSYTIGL

Assay [2] addresses EZH1/SUZ12/EED/AEBP2/RBBP4 complex. As to the kind of experiment: Inhibition of PRC2 complex of EZH1, EED, SUZ12, AEBP2 and RbAp48 using histone H3 peptide (21 to 44) as substrate and [3H]SAM after 1 hr by SPA. It is filed as protein-complex assay. The essentials: as §1
Assay [3] addresses Protein arginine N-methyltransferase 1 (Homo sapiens, UniProt Q99873). Kind of assay: Inhibition of PRMT1 using histone H4 as substrate preincubated for 10 mins followed by addition of [3H]SAM and incubated for 60 mins. Summed up:
as §1

Assay [4] deals with T1, Histone-arginine methyltransferase CARM1 (Homo sapiens, UniProt Q86X55).
T1 sequence (Q86X55 whole entry): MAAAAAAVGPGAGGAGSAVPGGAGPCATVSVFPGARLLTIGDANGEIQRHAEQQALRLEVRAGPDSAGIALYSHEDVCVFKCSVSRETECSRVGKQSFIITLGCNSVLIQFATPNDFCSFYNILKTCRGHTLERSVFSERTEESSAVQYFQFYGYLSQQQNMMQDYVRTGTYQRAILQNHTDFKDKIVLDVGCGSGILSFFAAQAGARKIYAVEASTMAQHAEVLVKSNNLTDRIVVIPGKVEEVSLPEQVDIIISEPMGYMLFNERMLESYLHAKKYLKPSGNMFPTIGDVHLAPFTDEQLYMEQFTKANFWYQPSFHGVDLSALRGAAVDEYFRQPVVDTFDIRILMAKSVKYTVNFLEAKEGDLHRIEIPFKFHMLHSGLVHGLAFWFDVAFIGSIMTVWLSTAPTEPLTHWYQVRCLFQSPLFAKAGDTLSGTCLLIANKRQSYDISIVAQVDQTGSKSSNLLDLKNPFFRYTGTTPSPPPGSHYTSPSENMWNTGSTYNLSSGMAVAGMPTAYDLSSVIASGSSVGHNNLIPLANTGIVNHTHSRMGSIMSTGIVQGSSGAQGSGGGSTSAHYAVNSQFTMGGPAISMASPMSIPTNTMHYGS
Kind of assay: Inhibition of PRMT4 using histone H3 as substrate preincubated for 10 mins followed by addition of [3H]SAM and incubated for 60 mins. Summed up:
as §1

Assay [5] deals with DNA (cytosine-5)-methyltransferase 3B (Mus musculus, UniProt O88509). As to the kind of experiment: Inhibition of mouse DNMT3b1 using lambda DNA as substrate preincubated for 10 mins followed by addition of [3H]SAM and incubated for 60 mins. The essentials: as §1
The target in assay [6] is Histone-lysine N-methyltransferase, H3 lysine-79 specific (Homo sapiens, UniProt Q8TEK3). As to the kind of experiment: Inhibition of DOT1L using core histone as substrate preincubated for 10 mins followed by addition of [3H]SAM and incubated for 60 mins. The essentials: as §1
Histone-lysine N-methyltransferase, H3 lysine-79 specific, sequence (Q8TEK3 whole entry): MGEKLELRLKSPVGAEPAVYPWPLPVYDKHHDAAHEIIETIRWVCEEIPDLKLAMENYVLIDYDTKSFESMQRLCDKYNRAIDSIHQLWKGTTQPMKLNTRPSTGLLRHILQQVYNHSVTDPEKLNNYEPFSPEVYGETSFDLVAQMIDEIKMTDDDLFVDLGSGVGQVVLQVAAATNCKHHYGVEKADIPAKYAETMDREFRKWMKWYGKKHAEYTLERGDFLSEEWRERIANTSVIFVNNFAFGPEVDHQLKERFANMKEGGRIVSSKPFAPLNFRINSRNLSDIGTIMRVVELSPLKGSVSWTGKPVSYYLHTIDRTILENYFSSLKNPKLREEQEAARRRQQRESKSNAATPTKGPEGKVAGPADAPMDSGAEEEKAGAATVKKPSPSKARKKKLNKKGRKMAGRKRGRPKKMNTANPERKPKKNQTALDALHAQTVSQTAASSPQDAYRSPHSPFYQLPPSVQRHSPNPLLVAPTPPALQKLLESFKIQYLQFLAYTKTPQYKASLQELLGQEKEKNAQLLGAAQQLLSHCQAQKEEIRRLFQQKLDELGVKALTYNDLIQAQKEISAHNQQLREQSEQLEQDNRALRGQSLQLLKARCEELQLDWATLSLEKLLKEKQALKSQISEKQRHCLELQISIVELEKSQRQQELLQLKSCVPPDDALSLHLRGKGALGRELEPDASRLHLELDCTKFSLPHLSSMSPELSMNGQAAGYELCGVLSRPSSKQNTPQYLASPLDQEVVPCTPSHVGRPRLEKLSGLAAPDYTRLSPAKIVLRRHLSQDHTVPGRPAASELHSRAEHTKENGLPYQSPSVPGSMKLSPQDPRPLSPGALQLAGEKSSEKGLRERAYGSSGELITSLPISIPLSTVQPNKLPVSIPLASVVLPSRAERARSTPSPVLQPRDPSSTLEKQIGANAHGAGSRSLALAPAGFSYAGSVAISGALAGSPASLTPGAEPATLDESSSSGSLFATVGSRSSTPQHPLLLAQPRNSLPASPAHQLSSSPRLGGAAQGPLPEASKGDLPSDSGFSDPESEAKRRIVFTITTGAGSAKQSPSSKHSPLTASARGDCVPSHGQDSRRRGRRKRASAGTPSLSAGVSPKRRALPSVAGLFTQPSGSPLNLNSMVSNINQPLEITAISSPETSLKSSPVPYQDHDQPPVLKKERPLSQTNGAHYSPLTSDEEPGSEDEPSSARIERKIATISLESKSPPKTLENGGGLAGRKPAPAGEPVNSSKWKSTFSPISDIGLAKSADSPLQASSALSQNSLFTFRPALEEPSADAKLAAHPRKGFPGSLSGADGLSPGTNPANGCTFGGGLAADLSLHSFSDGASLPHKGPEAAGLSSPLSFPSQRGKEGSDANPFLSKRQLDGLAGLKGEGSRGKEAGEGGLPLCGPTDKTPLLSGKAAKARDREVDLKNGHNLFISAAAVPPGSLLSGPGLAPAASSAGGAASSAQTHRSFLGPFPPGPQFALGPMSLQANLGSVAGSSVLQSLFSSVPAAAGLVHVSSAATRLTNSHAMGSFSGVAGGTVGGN
Assay [7] concerns the target T2, Histone-lysine N-methyltransferase SETMAR (Homo sapiens, UniProt Q53H47).
T2 sequence (Q53H47 whole entry): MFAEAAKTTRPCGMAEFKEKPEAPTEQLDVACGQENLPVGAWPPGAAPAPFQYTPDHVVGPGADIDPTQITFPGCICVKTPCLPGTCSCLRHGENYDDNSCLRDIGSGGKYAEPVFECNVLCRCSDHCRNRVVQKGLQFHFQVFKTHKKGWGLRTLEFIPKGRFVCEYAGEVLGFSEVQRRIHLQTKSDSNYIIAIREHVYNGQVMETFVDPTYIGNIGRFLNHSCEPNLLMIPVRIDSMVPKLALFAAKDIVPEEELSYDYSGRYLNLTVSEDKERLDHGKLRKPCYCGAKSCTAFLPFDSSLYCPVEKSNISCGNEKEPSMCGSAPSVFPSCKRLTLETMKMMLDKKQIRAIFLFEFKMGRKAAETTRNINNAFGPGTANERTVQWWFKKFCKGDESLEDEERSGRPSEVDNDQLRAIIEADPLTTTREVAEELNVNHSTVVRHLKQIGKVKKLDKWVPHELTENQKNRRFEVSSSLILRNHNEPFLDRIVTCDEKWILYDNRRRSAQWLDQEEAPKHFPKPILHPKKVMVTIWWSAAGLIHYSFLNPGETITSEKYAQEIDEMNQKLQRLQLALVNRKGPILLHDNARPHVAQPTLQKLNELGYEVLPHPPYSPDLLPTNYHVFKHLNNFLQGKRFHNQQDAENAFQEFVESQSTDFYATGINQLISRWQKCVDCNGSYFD
As to the kind of experiment: Inhibition of SETMAR using histone H3 as substrate preincubated for 10 mins followed by addition of [3H]SAM and incubated for 60 mins. Summed up: as §1

Assay [8] deals with T3, Histone-lysine N-methyltransferase SUV39H1 (Homo sapiens, UniProt O43463).
T3 sequence (O43463 whole entry): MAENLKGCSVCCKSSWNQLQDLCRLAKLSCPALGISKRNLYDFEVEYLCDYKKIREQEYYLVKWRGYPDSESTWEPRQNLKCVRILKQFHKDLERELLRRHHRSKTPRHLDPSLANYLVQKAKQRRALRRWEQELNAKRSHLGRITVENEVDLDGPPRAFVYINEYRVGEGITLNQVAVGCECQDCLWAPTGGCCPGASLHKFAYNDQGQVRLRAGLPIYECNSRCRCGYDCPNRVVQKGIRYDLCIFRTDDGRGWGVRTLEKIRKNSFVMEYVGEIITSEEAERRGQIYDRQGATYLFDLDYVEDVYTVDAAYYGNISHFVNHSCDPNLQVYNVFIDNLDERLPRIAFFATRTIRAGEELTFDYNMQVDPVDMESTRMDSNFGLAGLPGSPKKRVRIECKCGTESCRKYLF
As to the kind of experiment: Inhibition of SUV39H1 using histone H3 as substrate preincubated for 10 mins followed by addition of [3H]SAM and incubated for 60 mins. The essentials:
as §1

The target in assay [9] is DNA (cytosine-5)-methyltransferase 3A (Homo sapiens, UniProt Q9Y6K1). As to the kind of experiment: Inhibition of DNMT3a using lambda DNA as substrate preincubated for 10 mins followed by addition of [3H]SAM and incubated for 60 mins. The essentials:
as §1

In assay [10] the target is Histone-lysine N-methyltransferase SUV39H2 (Homo sapiens, UniProt Q9H5I1). As to the kind of experiment: Inhibition of SUV39H2 using histone H3 as substrate preincubated for 10 mins followed by addition of [3H]SAM and incubated for 60 mins. The essentials:
as §1

Assay [11] concerns the target EZH2/SUZ12/EED/RBBP7/RBBP4. As to the kind of experiment: Inhibition of PRC2 complex of FLAG-EZH2, EED, SUZ12, AEBP2 and RbAp48 using histone H3 peptide (21 to 44) as substrate and [3H]SAM after 1 hr. The assay is classed as protein-complex assay.
Assay [12] has as its target Protein arginine N-methyltransferase 3 (Homo sapiens, UniProt O60678). Kind of assay: Inhibition of PRMT3 using histone H3 as substrate preincubated for 10 mins followed by addition of [3H]SAM and incubated for 60 mins. The essentials:
as §1

Protein arginine N-methyltransferase 1, sequence (Q99873 whole entry): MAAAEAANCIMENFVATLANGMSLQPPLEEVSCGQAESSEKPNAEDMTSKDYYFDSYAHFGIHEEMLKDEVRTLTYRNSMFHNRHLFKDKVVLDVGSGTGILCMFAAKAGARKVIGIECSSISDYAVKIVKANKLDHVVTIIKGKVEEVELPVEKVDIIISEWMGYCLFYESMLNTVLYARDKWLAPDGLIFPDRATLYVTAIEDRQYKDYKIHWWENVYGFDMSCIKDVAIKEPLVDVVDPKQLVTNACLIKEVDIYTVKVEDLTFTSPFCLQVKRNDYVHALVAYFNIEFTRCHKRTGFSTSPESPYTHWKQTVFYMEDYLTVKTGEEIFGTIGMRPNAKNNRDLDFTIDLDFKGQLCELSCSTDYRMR
DNA (cytosine-5)-methyltransferase 3A, sequence (Q9Y6K1 whole entry, looked up): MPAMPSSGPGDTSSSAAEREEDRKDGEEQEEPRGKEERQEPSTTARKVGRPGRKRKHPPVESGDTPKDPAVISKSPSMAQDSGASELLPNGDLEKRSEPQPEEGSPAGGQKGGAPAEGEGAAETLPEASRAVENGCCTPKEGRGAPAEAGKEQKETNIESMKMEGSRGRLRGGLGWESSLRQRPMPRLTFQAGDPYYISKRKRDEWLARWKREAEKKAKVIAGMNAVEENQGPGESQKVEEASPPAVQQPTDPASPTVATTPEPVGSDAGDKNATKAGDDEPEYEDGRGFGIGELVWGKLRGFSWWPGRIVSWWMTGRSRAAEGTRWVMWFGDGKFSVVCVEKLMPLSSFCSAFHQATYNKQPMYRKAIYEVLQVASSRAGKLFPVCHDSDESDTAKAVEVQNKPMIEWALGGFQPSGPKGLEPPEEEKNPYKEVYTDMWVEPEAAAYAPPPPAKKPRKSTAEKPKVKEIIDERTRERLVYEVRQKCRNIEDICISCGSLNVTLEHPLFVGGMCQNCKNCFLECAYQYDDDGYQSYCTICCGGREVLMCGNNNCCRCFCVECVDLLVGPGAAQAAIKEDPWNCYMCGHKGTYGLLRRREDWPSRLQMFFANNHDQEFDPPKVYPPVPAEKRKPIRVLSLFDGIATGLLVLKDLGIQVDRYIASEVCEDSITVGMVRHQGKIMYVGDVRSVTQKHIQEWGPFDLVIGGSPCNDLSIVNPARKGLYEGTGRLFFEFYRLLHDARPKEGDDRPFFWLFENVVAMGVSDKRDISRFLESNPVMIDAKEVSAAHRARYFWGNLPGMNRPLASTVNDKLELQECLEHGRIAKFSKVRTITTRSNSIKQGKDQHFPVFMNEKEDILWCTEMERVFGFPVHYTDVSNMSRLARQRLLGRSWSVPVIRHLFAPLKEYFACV
Protein arginine N-methyltransferase 3, sequence (O60678 whole entry): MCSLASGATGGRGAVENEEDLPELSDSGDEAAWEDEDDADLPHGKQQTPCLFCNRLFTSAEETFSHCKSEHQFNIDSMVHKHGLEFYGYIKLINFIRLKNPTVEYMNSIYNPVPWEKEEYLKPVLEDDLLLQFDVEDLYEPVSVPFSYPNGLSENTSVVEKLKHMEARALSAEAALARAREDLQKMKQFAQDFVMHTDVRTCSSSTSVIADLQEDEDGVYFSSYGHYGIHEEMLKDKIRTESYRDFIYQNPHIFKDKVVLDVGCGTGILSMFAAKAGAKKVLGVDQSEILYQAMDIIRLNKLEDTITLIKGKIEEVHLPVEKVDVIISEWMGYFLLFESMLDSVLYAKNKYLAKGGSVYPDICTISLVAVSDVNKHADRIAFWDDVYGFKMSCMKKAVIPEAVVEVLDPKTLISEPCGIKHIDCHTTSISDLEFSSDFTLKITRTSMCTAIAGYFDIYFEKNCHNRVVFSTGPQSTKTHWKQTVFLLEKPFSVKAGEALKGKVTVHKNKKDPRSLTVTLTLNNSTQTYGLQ
Histone-lysine N-methyltransferase SUV39H2, sequence (Q9H5I1 whole entry): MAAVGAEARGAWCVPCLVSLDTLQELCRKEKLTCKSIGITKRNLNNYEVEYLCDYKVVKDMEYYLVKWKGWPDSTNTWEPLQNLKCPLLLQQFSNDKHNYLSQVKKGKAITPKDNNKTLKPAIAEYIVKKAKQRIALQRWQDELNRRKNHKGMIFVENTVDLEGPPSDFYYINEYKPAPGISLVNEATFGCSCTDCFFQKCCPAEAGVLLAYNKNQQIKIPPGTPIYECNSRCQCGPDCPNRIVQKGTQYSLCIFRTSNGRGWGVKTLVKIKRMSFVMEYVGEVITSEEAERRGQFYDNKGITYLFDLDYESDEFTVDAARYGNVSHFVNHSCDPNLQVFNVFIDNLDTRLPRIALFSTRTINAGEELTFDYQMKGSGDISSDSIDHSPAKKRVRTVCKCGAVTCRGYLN

The term IC50 denotes the concentration that gives 50% inhibition. A lower IC50 goes with higher potency. Regarding `Cc1cc(C)c(CNC(=O)c2cc(-c3ccc(N4CCN(C)CC4)nc3)cc3c2cnn3C(C)C)c(=O)[nH]1`, the IC50 in [1] is more than 100 µM; in assay [2], 2.5 µM; in assay [3], more than 100 µM; in assay [4], more than 100 µM; in assay [5], more than 100 µM; in assay [6], more than 100 µM. Moreover, the 50% inhibitory concentration (IC50) in assay [7] is more than 100 µM; in [8], more than 100 µM; in [9], more than 100 µM; in assay [10], more than 100 µM; in assay [11], 0.02 µM; in assay [12], more than 100 µM.
Consider `CCCc1cc(C)[nH]c(=O)c1CNC(=O)c1cc(-c2ccnc(N3CCN(C)CC3)c2)cc2c1cnn2C(C)C`, for which the IC50 is more than 100 µM in assay [1]; 0.24 µM in assay [2]; more than 100 µM in [3]; 128 µM in [4]; more than 100 µM in assay [5]; more than 100 µM in assay [6]. The IC50 in assay [7] was more than 100 µM; in assay [8], more than 100 µM; in assay [9] it was more than 100 µM; in assay [10], 123 µM; in assay [11], 0.004 µM; in assay [12], 74 µM.
For `CCCc1cc(C)[nH]c(=O)c1CNC(=O)c1cc(-c2ccc(N3CCN(C)CC3)nc2)cc2c1cnn2C(C)C`, the IC50 in assay [1] was more than 100 µM; in assay [2] it was 0.1 µM; in assay [3], more than 100 µM; in assay [4] it was 116 µM; in assay [5], more than 100 µM; in [6], more than 100 µM. Besides, the IC50 in assay [7] is more than 100 µM; in assay [8], more than 100 µM; in assay [9] it was more than 100 µM; in [10] it was more than 100 µM; in assay [11] it was 0.004 µM; in assay [12], 54 µM.
